PAFAH2 FP inh = inhibitors of human PAFAH2; Q99487; recombinant PAFAH2, FP-rhodamine activity probe, fluorescence polarization; inhibition, % at 3.39 µM; 340,000 tested, 0.99% active; AID 492956;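 active means inhibition above the mean over all tested compounds plus 3 SD, cut at about 30% in these data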;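 further: inhibitors block probe labeling of enzyme so polarization drops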
ARFGAP1 inh = inhibits rat ARF GTPase activating protein 1; Arfgap1-stimulated ARF1 GTP hydrolysis, GDP FP detection; inhibition, % at 16.5 µM; 360,000 tested, 0.26% active; AID 651572;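 active means inhibition above a per-plate limit, mean inhibition of low control wells plus 3 SD, cut at about 25% in these data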
Target sequence (Q62848 1-136 limits assumed): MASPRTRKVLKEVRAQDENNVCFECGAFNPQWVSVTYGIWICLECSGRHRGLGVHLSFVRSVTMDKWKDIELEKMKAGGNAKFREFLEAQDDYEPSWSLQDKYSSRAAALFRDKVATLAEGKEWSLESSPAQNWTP
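System: truncated rat Arfgap1 GAP domain / Benchmarks: high control wells lacking Arfgap1, low control full reaction with DMSO / Times: compound-enzyme preincubation 20 min, reaction 120 min, detection 60 min, 25 °C / Repeats: one replicate per compound / Also added: human ARF1(Δ1-17)-GTP substrate / Measured by: Tracer-displacement fluorescence polarization with EDTA stop, 620/688 nm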
PAFAH1B2 inh = PAFAH1B2 (human) inhibition; P68402; recombinant PAFAH1B2, FP-rhodamine activity probe, fluorescence polarization; inhibition, % at 3.39 µM; 340,000 tested, 1.2% active; AID 492953;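 active means inhibition above the mean of all tested compounds plus 3 SD, cut at about 24% in these data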
Target sequence (P68402 whole entry, looked up): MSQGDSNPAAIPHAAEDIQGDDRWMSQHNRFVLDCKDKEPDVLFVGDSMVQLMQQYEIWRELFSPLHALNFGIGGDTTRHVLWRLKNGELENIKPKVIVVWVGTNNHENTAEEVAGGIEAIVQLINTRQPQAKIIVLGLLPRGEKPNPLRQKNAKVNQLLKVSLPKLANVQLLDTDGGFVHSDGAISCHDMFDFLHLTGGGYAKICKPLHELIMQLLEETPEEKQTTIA
ASAP1 inh = ASAP1 ArfGAP inhibition; ASAP1-stimulated ARF1 GTP hydrolysis, GDP FP detection; inhibition, % at 16.5 µM; 360,000 tested, 0.19% active; in the data active means inhibition above about 25%
pPAFAH FP inh = inhibitors of human plasma PAF acetylhydrolase (pPAFAH); recombinant pPAFAH, FP-rhodamine probe fluorescence polarization; AID 463082; 330,000 tested, 1.5% active; inhibition, % at 3.39 µM; Q13093;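 active means inhibition above the mean inhibition across the screen plus 3 SD, cut at about 25% in these data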;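 further: inhibitors block binding of the rhodamine activity-based probe so polarization drops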
PAFAH1B3 inh = blocks human PAF acetylhydrolase 1B catalytic subunit 3; Q15102; inhibition, % at 3.39 µM; 340,000 tested, 0.28% active; recombinant PAFAH1B3, FP-rhodamine probe, fluorescence polarization;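 active means inhibition above the screen-wide average of all tested compounds plus 3 SD, cut at about 25% in these data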
Hits are given with their value; – = inactive; · = not tested or not shown. Hits are enriched below; roughly 2.8% of the tested compounds scored in any of these assays.

SMILES	PAFAH2 FP inh	ARFGAP1 inh	PAFAH1B2 inh	ASAP1 inh	pPAFAH FP inh	PAFAH1B3 inh
Nc1nc2c(ncn2[C@@H]2O[C@H](CNC(=O)[C@H](N)C3CCCCC3)[C@@H](O)[C@H]2O)c(=O)[nH]1	·	–	·	–	·	·
C[C@H](CO)N1C[C@H](C)[C@@H](CN(C)C(=O)Cc2ccccc2)OCCCC[C@H](C)Oc2ccc(NC(=O)NC3CCCCC3)cc2C1=O	·	–	·	–	·	·
O=C(OCc1ccccc1)/C(=C/c1ccccc1Cl)NC(=O)c1ccco1	–	–	–	–	–	–
Cc1ccc(CS(=O)(=O)Cc2ccc(C(=O)NCCCN3CC(C)CC(C)C3)o2)cc1 (stereo unspecified)	–	–	–	–	31	–
CCOC1=C2CN(S(=O)(=O)c3ccc(C)cc3)[C@H](c3ccccc3)C[C@H]2n2c(=O)n(-c3ccccc3)c(=O)n2C1	·	–	·	–	·	·
O=c1[nH]c(C2CCCN(S(=O)(=O)Cc3ccccc3)C2)nc2c1nnn2Cc1cccc(Cl)c1 (stereo unspecified)	–	–	–	–	28	–
COc1ccc(CN2CCSCC2)c(C)c1C	–	–	–	–	·	–
O=C(O/N=C(/c1ccccc1)c1ccncc1)c1ccc(F)cc1	·	–	·	–	–	·
Cc1cccc(OCCn2cc(/C=N/NC(=O)c3ccncc3)c3ccccc32)c1	–	–	–	–	27.6	–
O=C(NCc1ccccc1)OC1CC2CC1[C@H]1CCCCN1C2=O (stereo partly specified)	·	–	·	–	·	·
Cc1ccccc1NC(=O)c1sc2nc(N3CCOCC3)c3c(c2c1N)CCCC3	–	–	–	–	27	–
Cc1ccc(CNC(=O)CCOc2ccc(C(C)(C)C)cc2)cc1	–	–	30	–	–	–
CCc1nn(CCCC(=O)NCc2ccccc2C)c(=O)c2cc3occc3n12	–	–	–	–	–	–
COc1cc(/C=N/NC(=O)c2ccc(COc3ccccc3Cl)o2)cc(Br)c1O	–	–	–	–	32	–
O=C(N/N=C/c1c[nH]c2ccccc12)c1sc2ccccc2c1Cl	–	–	–	–	25	–
CC(Sc1ccc(Cl)cc1)C(=O)NCc1ccc2c(c1)OCO2 (stereo unspecified)	–	–	24.3	–	–	–
COc1ccccc1Cc1c(-c2ccco2)nc2ccc(C)cn12	·	–	·	–	·	·
Cc1ccc(Cl)cc1NC(=O)COC(=O)C1CC1	–	–	–	–	–	–
O=C(Nc1ccc2nc(C(F)(F)F)[nH]c2c1)[C@@H]1O[C@H](CO)[C@@H](O)[C@H]1O	·	–	·	–	·	·
CCOC(=O)CNC(c1ccccc1)c1cc(Br)ccc1NC(=O)OCC (stereo unspecified)	–	–	–	–	–	–
COc1ccc(C2c3ccc(O)cc3Oc3ncn(Cc4ccccc4)c(=N)c32)cc1OC (stereo unspecified)	46	–	32	–	–	32
NC(=O)c1ccsc1NC(=O)CN1C(=O)NC2(CCCCC2)C1=O	–	–	–	–	–	–
Cc1cc(C)cc(N(CC(=O)NCCSCc2ccccc2)S(C)(=O)=O)c1	–	–	–	–	31	–
OC(c1cccc(F)c1)c1ncc(-c2ccc(Oc3ccccc3)cc2)[nH]1 (stereo unspecified)	·	–	·	–	·	·
CC(=O)Nc1ccc(NC(=O)CCn2c(=O)oc3ccccc32)cc1	–	·	–	·	26	–
SMILES	PAFAH2 FP inh	ARFGAP1 inh	PAFAH1B2 inh	ASAP1 inh	pPAFAH FP inh	PAFAH1B3 inh
C=CCN(c1ccccc1)S(=O)(=O)c1ccc2c(c1)N(C(C)=O)CCO2	–	–	–	–	–	–
O=C(CNS(=O)(=O)c1ccc2ccccc2c1)OCc1csc(-c2ccccc2)n1	–	–	28	–	–	–
O=C(CN1CCCCCC1)Nc1ccc(Oc2ccccc2)cc1	–	–	–	–	–	–
COc1cc(N(C)C)ccc1C=c1c2ccccc2n2c1cc(-c1ccccc1)[n+]2C	–	–	–	36	·	–
COC(=O)c1cc(NCc2c(F)cccc2Cl)ccc1N1CCOCC1	–	–	–	–	30	–
CCC(=O)NC(c1cccs1)c1cc([N+](=O)[O-])c2cccnc2c1O (stereo unspecified)	–	–	–	–	–	–

Screening data from PubChem BioAssay.
